The structures appear in SMILES notation. The source made the active and inactive calls. The calls are words filed in the database; no cut-off is given here.

Assay [1] concerns the target T1, Protein cereblon/Aurora kinase A (Homo sapiens) (UniProt O14965+Q96SW2). The assay is described as follows: PROTAC activity at AURKA/CRBN in human NGP cells assessed as AURKA degradation at 10 to 1000 nM measured for 24 hrs by immunoblotting analysis. It counts as cell-based. As to conditions: dose 10-1000 nM. In outline:
(§1)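 NGP cells were seeded at about 2×10^6 per flask, adhered for 48 h, and were then treated for 24 h with DMSO matched. Lysis was in RIPA with protease/phosphatase inhibitors. AURKA was quantified by capillary Simple Western with peak areas normalised to vinculin. Fold change is relative to DMSO (mean ± SD, n = 3).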
Background: A western blot detects proteins with antibodies after separation by electrophoresis.

For assay [2], the target named is T2, N-myc proto-oncogene protein (Homo sapiens) (UniProt P04198).
T2 sequence (whole entry): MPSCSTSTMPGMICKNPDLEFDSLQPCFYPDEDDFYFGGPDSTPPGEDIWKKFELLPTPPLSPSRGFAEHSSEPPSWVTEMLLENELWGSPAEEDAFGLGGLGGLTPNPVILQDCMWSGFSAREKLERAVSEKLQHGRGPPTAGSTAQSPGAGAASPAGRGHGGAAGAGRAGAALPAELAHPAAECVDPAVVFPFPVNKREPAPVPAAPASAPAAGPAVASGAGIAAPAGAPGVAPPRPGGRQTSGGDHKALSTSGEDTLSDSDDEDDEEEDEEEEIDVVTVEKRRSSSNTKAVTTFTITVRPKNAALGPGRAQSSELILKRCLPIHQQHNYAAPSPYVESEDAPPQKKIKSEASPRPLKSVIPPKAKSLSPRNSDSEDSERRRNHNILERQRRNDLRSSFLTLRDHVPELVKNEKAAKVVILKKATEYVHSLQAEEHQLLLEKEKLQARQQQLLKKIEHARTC
In words: Induction of MYCN degradation in human NGP cells at 500 nM measured for 72 hrs by Western blot analysis relative to control. It counts as cell-based. The method, boiled down:
(§2)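 NGP cells were treated with 500 nM compound and harvested at 0, 1, 3, 6, 24, 48 and 72 h. RIPA lysates (35 µg) were run on 10% SDS-PAGE and blotted to nitrocellulose. AURKA and MYCN were probed with vinculin as loading control and quantified by densitometry. Values are percent remaining relative to the DMSO control at each timepoint (n = 3).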

Assay [3] in a line: Growth inhibition of patient derived 000GKX Neuroblastoma organoid assessed as reduction in viability incubated for […] by CellTiter Glo 3D assay relative to control. The assay is classed as functional. As to conditions: Homo sapiens.
Assay [4] in a line: Antiproliferative activity against human N206 cells assessed as reduction in cell viability incubated for 48 hrs relative to control. The assay is classed as functional.
Another assay relates to NGP. The assay is described as follows: Induction of apoptosis in human NGP cells assessed as increase in caspase3/7 level at 10 nM incubated for 24 hrs. It counts as functional, cell-based. In outline:
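NGP cells were seeded at 25,000 cells/well and allowed to adhere overnight. Compound was dispensed in triplicate with DMSO matched. At 24 h, cell-occupied area was imaged live, then a Caspase-Glo 3/7 assay was run using 50 µL reagent per well. Signal is expressed per cell-occupied area.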

In assay [5] the target is T1, Protein cereblon/Aurora kinase A (Homo sapiens). The assay is described as follows: PROTAC activity at AURKA/CRBN in human NGP cells assessed as AURKA degradation at 100 nM measured for 3 hrs by shotgun proteome profiling relative to control.
Assay [6] has the same target. The assay is described as follows: PROTAC activity at AURKA/CRBN in human NGP cells assessed as increase in H2AX phosphorylation at 10 to 1000 nM measured for 24 hrs by immunoblotting analysis. As to conditions: dose 10-1000 nM. It counts as cell-based.
The nature of assay [7]: Antiproliferative activity against human NGP cells assessed as reduction in cell viability incubated for 48 hrs relative to control. The assay is classed as functional.
The nature of assay [8]: Antiproliferative activity against human N206 cells assessed as reduction in cell viability incubated for 48 hrs. It counts as functional, cell-based. In outline:
(§3)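 Cells were grown in RPMI 1640 with 10% FCS and 2 mM L-glutamine. Seeding was 4500 cells/well for NGP, IMR-32 and N206, and 2100 cells/well for SK-N-AS, with adherence overnight. Compound was dispensed over a concentration range in triplicate. Confluence was imaged live for 48 h and normalised to the DMSO control. Absolute IC50 came from a four-parameter variable-slope fit (n = 4).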

Assay [9] is described as follows: Growth inhibition of patient derived 000GKX Neuroblastoma organoid assessed as reduction in viability […] by CellTiter Glo 3D assay. The assay is classed as functional, tissue-based, Homo sapiens. The method, boiled down: (§4)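 Patient-derived organoids were dissociated to single cells with Accutase and seeded in NB organoid medium at 5000 (000GKX), 20000 (NB059), 5000 (NB067) or 3000 (NB139) cells/well. Compound was added after 24 h over a concentration range in triplicate, with DMSO matched. Incubation was 120 h at 37 °C and 5% CO2. Viability was read by CellTiter-Glo 3D, and absolute IC50 derived (n = 1).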

The nature of assay [10]: Antiproliferative activity against human NGP cells assessed as reduction in cell viability incubated for 48 hrs. The assay is classed as functional, cell-based. The method, boiled down: as §3
Assay [11] is described as follows: Growth inhibition of patient derived NB059 Neuroblastoma organoid assessed as reduction in viability incubated for […] by CellTiter Glo 3D assay relative to control. It counts as functional. As to conditions: Homo sapiens. In general terms: In ATP-based viability assays light output follows the ATP content of the culture.
The next assay concerns IMR-32. The assay is described as follows: Antiproliferative activity against human IMR-32 cells assessed as reduction in cell viability incubated for 48 hrs relative to control. It counts as functional. In outline: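 Cells grown in RPMI 1640 with 10% fetal calf serum, 2 mM L-glutamine and penicillin/streptomycin at 37 °C, 5% CO2. Seeded at 4500 (IMR-32) or 2100 (SK-N-AS) cells/well in 384-well plates and left to adhere overnight. Concentration range dispensed in triplicate. Confluence tracked by IncuCyte live-cell imaging, and 48h values normalized to DMSO. Absolute IC50 taken from a four-parameter variable-slope fit (n = 4).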

The target in assay [12] is T1, Protein cereblon/Aurora kinase A (Homo sapiens). The assay is described as follows: PROTAC activity at AURKA/CRBN in human NGP cells assessed as AURKA degradation at 10 to 1000 nM measured for 24 hrs in presence of MK-5108 by Western blot analysis. It counts as cell-based. As to conditions: dose 10-1000 nM.
The target in assay [13] is T2, N-myc proto-oncogene protein (Homo sapiens). In words: Induction of MYCN degradation in human NGP cells incubated for 24 hrs by immunoblotting analysis. It counts as cell-based. As to conditions: dose 10-1000 nM.
Assay [14] deals with T1, Protein cereblon/Aurora kinase A (Homo sapiens). In words: PROTAC activity at AURKA/CRBN in human NGP cells assessed as increase in pCHK1 level at 10 to 1000 nM measured for 24 hrs by immunoblotting analysis. The assay is classed as cell-based. As to conditions: dose 10-1000 nM.
For assay [15] the target is unchanged. The assay is described as follows: PROTAC activity at AURKA/CRBN in human NGP cells assessed as AURKA degradation at 10 to 1000 nM measured for 24 hrs by Western blot analysis relative to control. It counts as cell-based. As to conditions: dose 10-1000 nM. In outline: as §1
Assay [16] shares this target. In words: PROTAC activity at AURKA/CRBN in human NGP cells assessed as increase in pRPA32 level at 10 to 1000 nM measured for 24 hrs by immunoblotting analysis. As to conditions: dose 10-1000 nM. The assay is classed as cell-based.
Assay [17] can be described thus: Growth inhibition of patient derived NB059 Neuroblastoma organoid assessed as reduction in viability incubated for 48 hrs by CellTiter Glo 3D assay. It counts as functional, tissue-based, Homo sapiens. As to conditions: in the assay text read “120 hrs” for “48 hrs”. The method, boiled down:
as §4

Assay [18] concerns the target T1, Protein cereblon/Aurora kinase A (Homo sapiens). The assay is described as follows: PROTAC activity at AURKA/CRBN in human NGP cells assessed as reduction in AURKA level at 500 nM measured for 1 hr by Western blot analysis. The assay is classed as cell-based. Also on record: scale not given: the % may be the effect or the level left. In outline: as §2
Assay [19] can be described thus: Growth inhibition of patient derived NB139 Neuroblastoma organoid assessed as reduction in viability […] by CellTiter Glo 3D assay. As to conditions: Homo sapiens. It counts as functional, tissue-based. The method, boiled down:
as §4

T1 sequence (O14965 whole entry, looked up): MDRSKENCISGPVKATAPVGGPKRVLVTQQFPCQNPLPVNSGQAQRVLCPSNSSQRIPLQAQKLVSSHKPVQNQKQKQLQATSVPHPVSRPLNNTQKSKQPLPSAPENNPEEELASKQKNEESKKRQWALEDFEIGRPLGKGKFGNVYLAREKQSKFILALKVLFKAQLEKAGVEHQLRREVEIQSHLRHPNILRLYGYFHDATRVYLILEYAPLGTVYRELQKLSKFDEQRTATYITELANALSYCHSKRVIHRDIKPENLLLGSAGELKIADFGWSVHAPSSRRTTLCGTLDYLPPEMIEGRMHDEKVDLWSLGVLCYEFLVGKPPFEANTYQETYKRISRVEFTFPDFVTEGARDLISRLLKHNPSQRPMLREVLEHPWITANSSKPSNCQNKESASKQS
T1 sequence (Q96SW2 whole entry, looked up): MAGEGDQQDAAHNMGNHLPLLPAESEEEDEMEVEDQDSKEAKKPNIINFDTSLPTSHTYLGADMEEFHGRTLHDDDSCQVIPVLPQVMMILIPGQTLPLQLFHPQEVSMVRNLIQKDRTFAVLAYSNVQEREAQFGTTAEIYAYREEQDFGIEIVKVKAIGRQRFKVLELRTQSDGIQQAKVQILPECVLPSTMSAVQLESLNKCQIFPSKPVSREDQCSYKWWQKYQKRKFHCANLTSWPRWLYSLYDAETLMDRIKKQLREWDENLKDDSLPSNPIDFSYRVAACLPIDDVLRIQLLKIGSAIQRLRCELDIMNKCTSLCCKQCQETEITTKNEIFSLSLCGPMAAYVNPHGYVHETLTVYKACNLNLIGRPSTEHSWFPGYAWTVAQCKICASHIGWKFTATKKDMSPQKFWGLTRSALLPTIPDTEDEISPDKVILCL

As for `O=C1CCC(N2C(=O)c3cccc(OCCOCCOCCOCCNC(=O)[C@]4(Cc5cccc(Nc6nccs6)n5)CC[C@@H](Oc5cccc(Cl)c5F)CC4)c3C2=O)C(=O)N1` (stereo partly specified), the outcome (in assay [1]; in the assay with NGP; in assay [5]; in assay [6]; in assay [14]; in assay [16]) was Active. The Activity was 73% in assay [2], “Dose-Dependent Effect” in [13] and 7% in assay [18]. Besides, the Emax was 38.2% in assay [3]; 53.5% in [4]; 27.8% in assay [7]; 80.2% in assay [11]; 14.1% with IMR-32; 85% in assay [15]. Further, the 50% inhibitory concentration (IC50) – broadly, the midpoint of a concentration-inhibition curve – in [8] is “Not Active”; in [9], “Not Active”; in assay [10] it was 31.9 nM; in assay [17], “Not Active”; in assay [19] it was 131 nM. Further, the result in assay [12] was inactive.

These data come from ChEMBL document CHEMBL5331087, “Targeted AURKA degradation: Towards new therapeutic agents for neuroblastoma” (Eur J Med Chem, 2023).
